In ChEMBL document CHEMBL1143597, “Thrombospondin-1 mimetic peptide inhibitors of angiogenesis and tumor growth: design, synthesis, and optimization of pharmacokinetics and biological activities” (J Med Chem, 2005):
Where a SMILES comes first, the peptide text is derived from it. [ ]: non-standard residue; d: D form. d(aIle) = CC[C@H](C)[C@@H](N)C(=O)O; Nva = CCC[C@H](N)C(=O)O; Sar = CNCC(=O)O

Tests used:
[1] = In vitro inhibitory concentration against HMVE cell migration was determined; assay type: functional, cell-based; conditions: Homo sapiens
Method in brief: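 Primary HMVEC grown to 80-90% confluency, starved 18 h in EBM with 5% FCS, labelled with calcein AM 30 min at room temperature. Cells with or without compound (in D5W) are placed above a filter with VEGF (10 ng) below, then held 4 h at 37 °C, 5% CO2. Unmigrated cells are wiped off and fluorescence is read (485/530). % inhibition is taken versus the VEGF positive control.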

[2] = In vitro inhibitory concentration against HMVEC endothelial tube formation was determined; assay type: functional, Homo sapiens
[3] = In vitro inhibitory concentration against HMVEC endothelial tube formation was determined; […]; assay type: functional, Homo sapiens
[4] = In vitro inhibitory concentration against HMVEC endothelial tube formation was determined; 50 - 25 nM; assay type: functional, Homo sapiens
[5] = In vitro inhibitory concentration against HMVEC endothelial tube formation was determined; 0.25 - 0.10 nM; assay type: functional, Homo sapiens
[6] = In vitro inhibitory concentration against HMVEC endothelial tube formation was determined; 200 - 100 nM; assay type: functional, Homo sapiens
[7] = Inhibitory concentration against TSP-1 binding towards HMVEC cell line migration; assay type: functional, cell-based; conditions: Homo sapiens

IC50 [1] [nM] | Structure (SMILES) | further results
> 100 | CCNC(=O)[C@H](CCCN=C(N)N)NC(=O)[C@@H](NC(=O)[C@H](CCCN=C(N)N)NC(=O)[C@@H](NC(=O)[C@H](NC(=O)[C@@H](NC(=O)CNC(C)=O)C(C)C)[C@H](C)CC)[C@@H](C)O)[C@@H](C)CC | 
1.45 | CCC[C@H](NC(=O)[C@@H](NC(=O)[C@H](CCCN=C(N)N)NC(=O)[C@@H](NC(=O)[C@H](NC(=O)[C@@H](NC(=O)CNC(C)=O)C(C)C)[C@H](C)CC)[C@@H](C)O)[C@@H](C)CC)C(=O)NCC | 
0.45 | CCC[C@@H](C(=O)N[C@H](C(=O)N[C@@H](CCCN=C(N)N)C(=O)N1CCC[C@H]1C(=O)NCC)[C@@H](C)CC)N(C)C(=O)[C@@H](NC(=O)[C@H](NC(=O)[C@@H](NC(=O)CNC(=O)CN(C)C(=O)CCC(=O)O)C(C)C)[C@H](C)CC)[C@@H](C)O | IC50 [3]: 10 nM
0.06 | CCC[C@@H](C(=O)N[C@H](C(=O)N[C@@H](CCCN=C(N)N)C(=O)N1CCC[C@H]1C(=O)NC(C)C)[C@@H](C)CC)N(C)C(=O)[C@@H](NC(=O)[C@H](NC(=O)[C@@H](NC(=O)CNC(=O)CN(C)C(=O)CCC(=O)O)C(C)C)[C@H](C)CC)[C@@H](C)O | IC50 [5]: 0.25 nM

Further lines, the compound ahead of its results:

Structure (SMILES) | IC50 [1] [nM] | further results
CCC[C@H](NC(=O)[C@@H](NC(=O)[C@H](NC(=O)[C@@H](NC(=O)CNC(C)=O)C(C)C)[C@H](C)CC)[C@@H](C)O)C(=O)N[C@H](C(=O)N[C@@H](CCCN=C(N)N)C(=O)NCC)[C@@H](C)CC | 4.22 | 
CCC[C@H](NC(=O)[C@@H](NC(=O)[C@H](NC(=O)[C@@H](NC(=O)CNC(C)=O)C(C)C)[C@H](C)CC)[C@@H](C)O)C(=O)N[C@H](C(=O)N[C@@H](CCCN=C(N)N)C(=O)N1CCC[C@H]1C(=O)NCC)[C@@H](C)CC | 0.07 | 
CCC[C@H](NC(=O)[C@@H](NC(=O)[C@H](NC(=O)[C@@H](NC(=O)CNC(=O)CN(C)C(C)=O)C(C)C)[C@H](C)CC)[C@@H](C)O)C(=O)N[C@H](C(=O)N[C@@H](CCCN=C(N)N)C(=O)N1CCC[C@H]1C(=O)NC(C)C)[C@@H](C)CC | 29 | IC50 [2]: > 1000 nM
CCC[C@H](NC(=O)[C@@H](NC(=O)[C@H](NC(=O)[C@@H](NC(=O)CNC(=O)CN(C)C(=O)CCC(=O)O)C(C)C)[C@H](C)CC)[C@@H](C)O)C(=O)N[C@H](C(=O)N[C@@H](CCCN=C(N)N)C(=O)N1CCC[C@H]1C(=O)NCC)[C@@H](C)CC | 0.26 | IC50 [3]: 10 nM
CCC[C@@H](C(=O)N[C@H](C(=O)N[C@@H](CCCN=C(N)N)C(=O)N1CCC[C@H]1C(=O)NCC)[C@@H](C)CC)N(C)C(=O)[C@@H](NC(=O)[C@H](NC(=O)[C@@H](NC(=O)CNC(=O)CN(C)C(C)=O)C(C)C)[C@H](C)CC)[C@@H](C)O | 0.54 | IC50 [4]: 50 nM
CCC[C@H](NC(=O)[C@@H](NC(=O)[C@H](NC(=O)[C@@H](NC(=O)CNC(=O)CN(C)C(C)=O)C(C)C)[C@H](C)CC)[C@@H](C)O)C(=O)N[C@H](C(=O)N[C@@H](CCCN=C(N)N)C(=O)N1CCC[C@H]1C(=O)NCC)[C@@H](C)CC [ABT 510] (Ac-[Sar]GV[dI]T[Nva]IRP-NHEt) |  | IC50 [6]: 200 nM; IC50 [7]: 0.03 nM
CCC[C@H](NC(=O)[C@@H](NC(=O)[C@H](NC(=O)[C@@H](NC(=O)CNC(=O)CN(C)C(C)=O)C(C)C)[C@@H](C)CC)[C@@H](C)O)C(=O)N[C@H](C(=O)N[C@@H](CCCNC(=N)N)C(=O)N1CCC[C@H]1C(=O)NCC)[C@@H](C)CC [ABT-510] (Ac-[Sar]GV[d(aIle)]T[Nva]IRP-NHEt) |  | IC50 [3]: 10 nM; IC50 [7]: 0.89 nM
